Results on 9 compounds are retold here after ChEMBL document CHEMBL1140944, “A new class of vitamin D analogues that induce structural rearrangement of the ligand-binding pocket of the receptor” (J Med Chem, 2009).

Numbering of substitutions follows the chain as printed. Calls of active or inactive are those of the source. No cut-off for these calls is given here.

Usually EC50 stands for the concentration giving half of the maximal effect.

The target in assay [1] is T1, Vitamin D3 receptor (Homo sapiens) (UniProt P11473).
T1 sequence (whole entry): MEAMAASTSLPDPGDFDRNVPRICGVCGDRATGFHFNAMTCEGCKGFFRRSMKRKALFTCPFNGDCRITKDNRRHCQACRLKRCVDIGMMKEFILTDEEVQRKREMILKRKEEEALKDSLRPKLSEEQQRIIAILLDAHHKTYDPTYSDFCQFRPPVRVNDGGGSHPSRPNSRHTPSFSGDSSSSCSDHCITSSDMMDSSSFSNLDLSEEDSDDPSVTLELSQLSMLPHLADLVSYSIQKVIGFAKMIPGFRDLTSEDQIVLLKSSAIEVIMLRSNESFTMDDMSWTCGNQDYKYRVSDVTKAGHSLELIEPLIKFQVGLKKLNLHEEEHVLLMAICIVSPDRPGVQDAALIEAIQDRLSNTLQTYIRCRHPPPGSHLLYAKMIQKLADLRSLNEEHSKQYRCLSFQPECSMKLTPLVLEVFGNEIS
Kind of assay: Agonist activity at full length human VDR expressed in african green monkey Cos7 cells overexpressing mouse osteopontin vitamin D-responsive element assessed as transcriptional activation after 16 hrs by dual luciferase reporter gene assay. The conditions noted are these: COS-7. The class given is functional, cell-based. The essentials: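 COS-7 cells in DMEM with 5% FBS were lipofected with full-length pCMX-hVDR, the SPPx3-TK-Luc osteopontin VDRE reporter and pRL-CMV. After 8 h, ligand or ethanol vehicle was added for 16 h. Dual luciferase read-out was normalized to the internal control. Activity at 10^-8 M 1,25-(OH)₂D₃ was set as 1; triplicate.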
On the technique in general: In a reporter assay the amount or activity of a reporter protein is the signal.

Assay [2] relates to HEK293. In words: Induction of CYP24A1 mRNA expression in HEK293 cells at 10^-6 M after 24 hrs by quantitative real time PCR. Type of assay: functional, cell-based. The conditions noted are these: Homo sapiens. The essentials: (§1)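 HEK293 cells were treated for 24 h with 10^-6 M compound, without (12) or with (15) 10^-8 M 1,25-(OH)₂D₃. CYP24A1 mRNA was measured by quantitative real-time RT-PCR and normalized to actin mRNA; mean ± SD of triplicates.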

Assay [3] has as its system HL-60. In words: Induction of cell differentiation in human HL60 cells after 4 days by NBT reduction assay. The class given is functional, cell-based. In outline:
(§2)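 HL-60 promyelocytic leukemia cells were plated at 2 × 10⁵ cells/plate in Eagle's modified medium. Compound was added at 10^-6, 10^-7 or 10^-8 M for 4 days. Differentiation was scored by nitro blue tetrazolium reduction.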

For assay [4], the target named is T1, Vitamin D3 receptor (Homo sapiens). In words: Agonist activity at human VDR expressed in african green monkey COS7 cells overexpressing GAL4 response element assessed as SRC1 peptide recruitment by mammalian two hybrid assay. Type of assay: functional, cell-based. The settings on record: COS-7.
Assay [5] has the same target. Kind of assay: Agonist activity at human VDR expressed in african green monkey COS7 cells overexpressing GAL4 response element assessed as RXRalpha recruitment by mammalian two hybrid assay. The class given is functional, cell-based. The settings on record: COS-7.
Another assay addresses T2, Vitamin D3 receptor (Bos taurus, UniProt Q28037).
T2 sequence (Q28037 whole entry): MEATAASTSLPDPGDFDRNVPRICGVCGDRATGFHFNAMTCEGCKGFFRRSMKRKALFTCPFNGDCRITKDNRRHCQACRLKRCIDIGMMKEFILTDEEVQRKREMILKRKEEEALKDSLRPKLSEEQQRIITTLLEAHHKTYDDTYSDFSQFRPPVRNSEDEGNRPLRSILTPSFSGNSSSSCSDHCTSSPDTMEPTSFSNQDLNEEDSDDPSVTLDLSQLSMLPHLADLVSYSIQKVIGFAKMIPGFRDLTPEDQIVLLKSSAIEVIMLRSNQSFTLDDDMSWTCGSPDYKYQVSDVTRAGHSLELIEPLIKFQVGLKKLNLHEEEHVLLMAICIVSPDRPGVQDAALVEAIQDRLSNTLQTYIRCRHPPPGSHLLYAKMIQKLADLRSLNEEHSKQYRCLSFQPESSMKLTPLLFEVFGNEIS
Kind of assay: Displacement of [3H]1,25-(OH)2D3 from bovine thymus vitamin D receptor. The essentials: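 Bovine thymus VDR was dissolved in 0.05 M phosphate buffer, pH 7.4, with 0.3 M KCl and 5 mM DTT. Free ligand was removed with dextran-coated charcoal (20 min, 4 °C) and supernatant radioactivity counted. Nonspecific binding was subtracted; EC₅₀ came from dose-response curves; duplicate.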
In general terms: Loss of bound radioactivity is the signal in a displacement assay; it reports binding, not function.

Assay [6] deals with T1, Vitamin D3 receptor (Homo sapiens). Kind of assay: Antagonist activity at full length human VDR expressed in african green monkey Cos7 cells overexpressing mouse osteopontin vitamin D-responsive element assessed as inhibition of 1,25-(OH)2D3-induced transcriptional activation after 16 hrs by dual luciferase reporter gene assay. Type of assay: functional, cell-based. The settings on record: COS-7. The essentials: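 Cos7 cells were transfected with full-length hVDR, the SPPx3-TK-Luc osteopontin VDRE reporter and pRL-CMV. Test ligands were given together with 10^-9 M 1,25-(OH)₂D₃ for 16 h. Dual luciferase signal was normalized to the sea pansy control, with activity at 10^-8 M 1,25-(OH)₂D₃ set as 1; triplicate.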

Assay [7] relates to HEK293. Kind of assay: Inhibition of 1,25-(OH)2D3-induced CYP24A1 mRNA expression in HEK293 cells at 10^-6 M after 24 hrs by quantitative real time PCR. The conditions noted are these: Homo sapiens. The class given is functional, cell-based. The essentials:
as §1
For orientation: In qPCR the cycle at which signal appears reflects the starting amount.

Assay [8] concerns T3, Vitamin D3 receptor (Homo sapiens), P11473 [H397A].
T3 sequence (whole entry): T1 sequence (whole entry) with H397A
Kind of assay: Agonist activity at full length human VDR H397A mutant expressed in african green monkey COS7 cells overexpressing mouse osteopontin vitamin D-responsive element assessed as transcriptional activation at 10^-6 M after 16 hrs by dual luciferase reporter gene assay. The class given is functional, cell-based. The conditions noted are these: COS-7. The essentials:
(§3)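 COS-7 cells in DMEM with 5% FBS, seeded at 2 × 10⁴ per well. After 24 h they were lipofected with the mutant hVDR plasmid (pCMX-hVDR), the SPPx3-TK-Luc reporter (three mouse osteopontin VDREs) and the pRL-CMV control. After 8 h, ligand was added at 10^-6 M, or ethanol vehicle, for 16 h. Firefly luciferase was normalized to the internal control; triplicate.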

The target of assay [9] is T1, Vitamin D3 receptor (Homo sapiens). Kind of assay: Agonist activity at full length human VDR expressed in HEK293 cells overexpressing mouse osteopontin vitamin D-responsive element assessed as transcriptional activation after 16 hrs by dual luciferase reporter gene assay. The class given is functional, cell-based.
The target is the same in assay [10]. Kind of assay: Antagonist activity at full length human VDR expressed in HEK293 cells overexpressing mouse osteopontin vitamin D-responsive element assessed as inhibition of 1,25-(OH)2D3-induced transcriptional activation after 16 hrs by dual luciferase reporter gene assay. The class given is functional, cell-based.
In assay [11] the test system is HEK293. Kind of assay: Inhibition of 1,25-(OH)2D3-induced CYP24A1 mRNA expression in HEK293 cells after 24 hrs by real time PCR. The class given is functional, cell-based. The conditions noted are these: Homo sapiens. In outline: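 HEK293 cells were exposed to the indicated compound concentrations for 24 h. CYP24A1 mRNA was quantified by real-time RT-PCR against actin; triplicate.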

Assay [12] relates to HL-60. Kind of assay: Inhibition of 1,25-(OH)2D3-induced cell differentiation in human HL60 cells after 4 days by NBT reduction assay. The class given is functional, cell-based. In outline:
as §2

Assay [13] concerns HL-60. Kind of assay: Inhibition of 1,25-(OH)2D3-induced cell differentiation in human HL60 cells assessed as morphological changes at 10^-6 M by Wright-Geimsa staining. The class given is functional, cell-based. The essentials:
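HL-60 cells were stained with Wright-Giemsa and their morphology examined by light microscopy.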

The target of assay [14] is T1, Vitamin D3 receptor (Homo sapiens). In words: Antagonist activity at human VDR expressed in african green monkey COS7 cells overexpressing GAL4 response element assessed as RXRalpha recruitment by mammalian two hybrid assay. Type of assay: functional, cell-based. The settings on record: COS-7.
For assay [15] the target is unchanged. Kind of assay: Antagonist activity at human VDR expressed in african green monkey COS7 cells overexpressing GAL4 response element assessed as SRC1 peptide recruitment by mammalian two hybrid assay. The class given is functional, cell-based. The conditions noted are these: COS-7.
Assay [16] relates to HL-60. In words: Inhibition of 1,25-(OH)2D3-induced differentiation in human HL60 cells after 4 days by NBT reduction assay.
Assay [17] relates to T4, Vitamin D3 receptor (Homo sapiens), P11473 [H305A].
T4 sequence (whole entry): T1 sequence (whole entry) with H305A
Kind of assay: Agonist activity at full length human VDR H305A mutant expressed in african green monkey COS7 cells overexpressing mouse osteopontin vitamin D-responsive element assessed as transcriptional activation at 10^-6 M after 16 hrs by dual luciferase reporter gene assay. The class given is functional, cell-based. The settings on record: COS-7. In outline: as §3

Take `C=C1/C(=C\C=C2/CCC[C@]3(C)[C@@H]([C@@H](C)[C@H](CCO)CCCC)CC[C@@H]23)C[C@@H](O)C[C@@H]1O`: the outcome (in assay [1]; in the assay with HEK293 [2]; with HL-60 [3]; in assay [4]; in assay [5]) was Active. This compound also returned an EC50 at Vitamin D3 receptor of 2 nM.
Take `C=C1/C(=C\C=C2/CCC[C@]3(C)[C@@H]([C@@H](C)[C@@H](CCO)CCCC)CC[C@@H]23)C[C@@H](O)C[C@@H]1O`: the Activity result in [6], in assay [9] and in assay [10] was “Dose-dependent effect” throughout. Besides, the result (in the assay on HEK293 [7]; in assay [8]) was Active. Also, the result in the assay with HL-60 [3] was inactive. This compound also registered an EC50 on Vitamin D3 receptor of 20 nM.
As to `C=C1/C(=C\C=C2/CCC[C@]3(C)[C@@H]([C@H](C)[C@@H](CCCC)C[C@H](O)C(C)C)CC[C@@H]23)C[C@@H](O)C[C@@H]1O`, the Activity result in [6], in assay [9] and in [10] was “Dose-dependent effect” in each case. Moreover, the result in the assay on HEK293 [7] was Active. Besides, the result in the assay with HL-60 [3] was inactive. In addition, the midpoint of the response at Vitamin D3 receptor, the EC50, lay at 3.8 nM.
`C=C1/C(=C\C=C2/CCC[C@]3(C)[C@@H]([C@H](C)[C@H](CCO)CCCC)CC[C@@H]23)C[C@@H](O)C[C@@H]1O`: the Activity result (in [6]; in the assay with HEK293 [11]; in assay [9]; in assay [10]) was “Dose-dependent effect” each time. Further, the outcome (in the assay with HEK293 [7]; in the assay on HL-60 [12]; with HL-60 [13]; in assay [14]; in assay [15]; with HL-60 [16]) was Active. The result with HL-60 [3] was inactive. The same compound gave an EC50 at Vitamin D3 receptor of 1.2 nM.
`C=C1/C(=C\C=C2/CCC[C@]3(C)[C@@H]([C@H](C)CCCC(C)(C)O)CC[C@@H]23)C[C@@H](O)C[C@@H]1O`: the outcome in the assay with HL-60 [3] and in the assay with HL-60 [13] was Active.
Consider `C=C1/C(=C\C=C2/CCC[C@]3(C)[C@@H]([C@H](C)[C@H](CCCC)C[C@H](O)C(C)C)CC[C@@H]23)C[C@@H](O)C[C@@H]1O`, for which the Activity result in assay [6], in [9] and in [10] was “Dose-dependent effect” throughout. For the same compound, the result (in the assay on HEK293 [7]; in [17]) was Active. Also, in the assay with HL-60 [3], the outcome was inactive. At Vitamin D3 receptor, this compound gave a concentration giving a half-maximal response (EC50) of 3.4 nM.
As to `C=C1/C(=C\C=C2/CCC[C@]3(C)[C@@H]([C@H](C)[C@H](CCCC)C[C@@H](O)C(C)C)CC[C@@H]23)C[C@@H](O)C[C@@H]1O`, in the assay with HL-60 [3], the outcome was inactive. For the same compound, it took 16 nM to reach a half-maximal effect on Vitamin D3 receptor (EC50).
As to `C=C1/C(=C\C=C2/CCC[C@]3(C)[C@@H]([C@H](C)[C@@H](CCCC)C[C@@H](O)C(C)C)CC[C@@H]23)C[C@@H](O)C[C@@H]1O`, at Vitamin D3 receptor, the EC50 was 20 nM.
As to `C=C1/C(=C\C=C2/CCC[C@]3(C)[C@@H]([C@H](C)[C@@H](CCO)CCCC)CC[C@@H]23)C[C@@H](O)C[C@@H]1O`, the result in the assay with HL-60 [3] was inactive. A half-maximal response at Vitamin D3 receptor (EC50) required 11 nM.
